Experimental data from ChEMBL document CHEMBL1122425, “Synthesis and some pharmacological properties of [4-threonine,7-sarcosine]oxytocin, a peptide with high oxytocic potency, and of [4-threonine,7-N-methylalanine]oxytocin” (1983).

What was measured:
[1] = Ratio of Oxytocin to Pressor activity; format: functional
Rattus norvegicus [2] = experiment: Evaluation of antidiuretic activity against ethanol-anesthetized rats; format: functional, Urine
Method in brief: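 Rats water-loaded before assay, under ethanol anesthesia.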

Rattus norvegicus [3] = organism: Rattus norvegicus; experiment: In vitro for uterotonic activity in the absence of Mg2+ ion by Munsick method; format: functional
Rattus norvegicus [4] = organism: Rattus norvegicus; experiment: Evaluation of milk ejecting activity; format: functional
Rattus norvegicus [5] = organism: Rattus norvegicus; experiment: In vitro for uterotonic activity in the presence of Mg2+ ion by Munsick method; format: functional
Method in brief: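 Isolated uterus bath contains 0.5 mM Mg2+.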

[6] = Ratio of Oxytocin to Antidiuretic activity; format: functional, Urine
Rattus norvegicus [7] = organism: Rattus norvegicus; experiment: Evaluation of vasopressor activity; format: functional

SMILES | Ratio [1] | Activity (Rattus norvegicus [2]) | Activity (Rattus norvegicus [3]) | Activity (Rattus norvegicus [4]) | Activity (Rattus norvegicus [5]) | Ratio [6] | Activity (Rattus norvegicus [7])
CC[C@H](C)[C@@H]1NC(=O)[C@@H](Cc2ccc(O)cc2)NC(=O)[C@H](N)CSSC[C@@H](C(=O)N(C)CC(=O)N[C@@H](CC(C)C)C(=O)NCC(N)=O)NC(=O)[C@H](CC(N)=O)NC(=O)[C@@H](CCC(N)=O)NC1=O | > 1310 | – | – | – | – | – | –
CC[C@H](C)[C@@H]1NC(=O)[C@@H](Cc2ccc(O)cc2)NC(=O)[C@H](N)CSSC[C@@H](C(=O)N(C)CC(=O)N[C@@H](CC(C)C)C(=O)NCC(N)=O)NC(=O)[C@H](CC(N)=O)NC(=O)[C@@H]([C@H](C)O)NC1=O | > 2350 | – | – | – | – | – | –
CC[C@H](C)[C@@H]1NC(=O)[C@@H](Cc2ccc(O)cc2)NC(=O)[C@H](N)CSSC[C@@H](C(=O)N2CCC[C@@H]2C(=O)N[C@@H](CC(C)C)C(=O)NCC(N)=O)NC(=O)[C@H](CC(N)=O)NC(=O)[C@@H]([C@H](C)O)NC1=O | 2150 | – | – | – | – | – | –
CC[C@H](C)[C@@H]1NC(=O)[C@H](Cc2ccc(O)cc2)NC(=O)[C@@H](N)CSSC[C@@H](C(=O)N2CCC[C@H]2C(=O)N[C@@H](CC(C)C)C(=O)NCC(N)=O)NC(=O)[C@H](CC(N)=O)NC(=O)[C@H](CCC(N)=O)NC1=O [OXYTOCIN] | 120 | 4 U mg-1 | 520 U mg-1 | 474 U mg-1 | 486 U mg-1 | – | –
CC[C@H](C)[C@@H]1NC(=O)[C@H](Cc2ccc(O)cc2)NC(=O)[C@@H](N)CSSC[C@@H](C(=O)N(C)[C@@H](C)C(=O)N[C@@H](CC(C)C)C(=O)NCC(N)=O)NC(=O)[C@H](CC(N)=O)NC(=O)[C@H]([C@@H](C)O)NC1=O | – | 0.047 U mg-1 | 115 U mg-1 | 243 U mg-1 | 219 U mg-1 | 2450 | <0.6 U mg-1
CC[C@H](C)[C@@H]1NC(=O)[C@@H](Cc2ccc(O)cc2)NC(=O)[C@H](N)CSSC[C@@H](C(=O)N(C)[C@H](C)C(=O)N[C@@H](CC(C)C)C(=O)NCC(N)=O)NC(=O)[C@H](CC(N)=O)NC(=O)[C@@H]([C@H](C)O)NC1=O | > 192 | – | – | – | – | – | –
CC[C@H](C)[C@@H]1NC(=O)[C@H](Cc2ccc(O)cc2)NC(=O)[C@@H](N)CSSC[C@@H](C(=O)N(C)[C@@H](C)C(=O)N[C@@H](CC(C)C)C(=O)NCC(N)=O)NC(=O)[C@H](CC(N)=O)NC(=O)[C@H](CCC(N)=O)NC1=O | – | 0.12 U mg-1 | 62 U mg-1 | 402 U mg-1 | 184 U mg-1 | 516 | <0.35 U mg-1
CC[C@H](C)[C@@H]1NC(=O)[C@H](Cc2ccc(O)cc2)NC(=O)[C@@H](N)CSSC[C@@H](C(=O)N(C)CC(=O)N[C@@H](CC(C)C)C(=O)NCC(N)=O)NC(=O)[C@H](CC(N)=O)NC(=O)[C@H](CCC(N)=O)NC1=O | – | 0.18 U mg-1 | 459 U mg-1 | 564 U mg-1 | 609 U mg-1 | 2550 | <0.35 U mg-1
CC[C@H](C)[C@@H]1NC(=O)[C@H](Cc2ccc(O)cc2)NC(=O)[C@@H](N)CSSC[C@@H](C(=O)N2CCC[C@H]2C(=O)N[C@@H](CC(C)C)C(=O)NCC(N)=O)NC(=O)[C@H](CC(N)=O)NC(=O)[C@H]([C@@H](C)O)NC1=O | – | 1.8 U mg-1 | 923 U mg-1 | 543 U mg-1 | 719 U mg-1 | 510 | 0.43 U mg-1
CC[C@H](C)[C@@H]1NC(=O)[C@H](Cc2ccc(O)cc2)NC(=O)[C@@H](N)CSSC[C@@H](C(=O)N(C)CC(=O)N[C@@H](CC(C)C)C(=O)NCC(N)=O)NC(=O)[C@H](CC(N)=O)NC(=O)[C@H]([C@@H](C)O)NC1=O | – | 0.037 U mg-1 | 1173 U mg-1 | 731 U mg-1 | 1561 U mg-1 | 31700 | <0.5 U mg-1
CC[C@H](C)[C@@H]1NC(=O)[C@@H](Cc2ccc(O)cc2)NC(=O)[C@H](N)CSSC[C@@H](C(=O)N(C)[C@H](C)C(=O)N[C@@H](CC(C)C)C(=O)NCC(N)=O)NC(=O)[C@H](CC(N)=O)NC(=O)[C@@H](CCC(N)=O)NC1=O | > 177 | – | – | – | – | – | –
